What is called Inhibition is the change of the read-out against control, counted positive when it falls.

The source of these data is ChEMBL document CHEMBL1123797, “Antianaphylactic benzophenones and related compounds” (1987).

Assay [1] is filed under the species Cavia porcellus. Kind of assay: Inhibition of slow reacting substance of anaphylaxis (SRS-A) release from sensitized guinea pig chopped lung upon antigen challenge at 10 ug/mL. It counts as functional. The gist of the method:
(§1)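 Guinea pigs sensitized to ovalbumin; lungs taken 3 weeks later, perfused with Tyrode, chopped into 0.5-mm cubes. 100-mg aliquots in Tyrode were preincubated 5 min at 37 °C, then compound or Tyrode and ovalbumin (5 mg in 0.1 mL) were added. Incubation was 15 min at 37 °C with rocking, and supernatant was bioassayed. Unchallenged control gave spontaneous release. Values are % inhibition, mean of ≥4 samples; Student's t-test.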

The species entered for assay [2] is Cavia porcellus. Briefly: Inhibition of histamine release from sensitized guinea pig chopped lung upon antigen challenge at 10 ug/mL. It counts as functional. The gist of the method: as §1

As to `Cc1ccc(O)c(/C(=N\O)c2ccc(Cl)cc2)c1`, the Inhibition in assay [1] was found to be 32%; in assay [2], 25%.

For `CCc1ccc(S(C)(=O)=O)c(C(=O)c2ccc(C)cc2)c1`, the Inhibition in assay [1] is reported as 11%.

With `CCc1ccc(/C(=N/O)c2ccc(Cl)cc2)c(O)c1`, in assay [1], the Inhibition is recorded as 0%.

In the case of `CCc1ccc(C(O)c2ccc(F)cc2)c(O)c1` (stereo unspecified), the Inhibition turned out to be 34% in assay [1] and 5% in assay [2].

Turning to `CCCc1cccc(C(=O)c2ccc(Cl)cc2)c1O`, in assay [1], the Inhibition was determined as 0%.

Turning to `O=C(c1ccccc1)c1ccccc1O`, in assay [1], the Inhibition is 0%.

In the case of `CCc1cc([S+]([O-])c2ccc(C)cc2)c(O)cc1Cl` (stereo unspecified), the Inhibition in assay [1] amounted to 5%.

As for `CCc1ccc(C(=O)c2cccc(F)c2)c(O)c1`, the Inhibition in assay [1] stood at 26%.

In the case of `CCc1cc(CC)c(O)c(C(=O)c2ccc(Cl)cc2)c1`, the results for the Inhibition in assay [1] and in assay [2] were 38% and 9%, respectively.

In the case of `CCc1cccc(C(=O)c2ccc(Cl)cc2)c1O`, the Inhibition in assay [1] came out at 2%.

Regarding `Cc1ccc(C(=O)c2ccc(F)cc2)c(O)c1`, the Inhibition in assay [1] is given as 10%.

Take `CCCc1cccc(C(=O)c2ccccc2)c1O`: the Inhibition in assay [1] worked out at 0%.

On to `CCc1ccc(O)c(C(=O)c2cccc3ccccc23)c1`, for which, in assay [1], the Inhibition came out at 0%.

Consider `CCc1ccc(O)c(C(=O)c2ccc(F)cc2)c1`, for which the Inhibition in assay [1] is listed as 1%.

As to `CCc1ccc([S+](C)[O-])c(C(=O)c2ccc(Cl)cc2)c1` (stereo unspecified), the values for the Inhibition in assay [1] and in assay [2] were 36% and 1%, respectively.

In the case of `CCc1ccc(O)c(C(=O)c2ccc(Br)cc2)c1`, the Inhibition in assay [1] is 10%.

Consider `CC(=O)c1ccc(O)c(C(=O)c2ccc(Cl)cc2)c1`, for which the Inhibition in assay [1] is 49%; in assay [2] it was 61%.

On to `Cc1ccc(C(=O)c2ccc(Cl)cc2)c(O)c1`, for which, in assay [1], the Inhibition was determined as 0%.

In the case of `CCc1ccc(O)c(C(=O)c2cccc(Cl)c2)c1`, the Inhibition in assay [1] is listed as 0%.

On to `Cc1ccc(/C(=N/O)c2ccc(Cl)cc2)c(O)c1`, for which the Inhibition in assay [1] is recorded as 0%.

Take `CCCc1ccc(O)c(/C(=N/O)c2ccc(Cl)cc2)c1`: the Inhibition in assay [1] is 8%.

On to `CCc1ccc(O)c(/C(=N/O)c2ccc(Cl)c(Cl)c2)c1`, for which the Inhibition in assay [1] is reported as 2%.

For the compound `CCCCc1ccc(O)c(C(=O)c2ccc(Cl)cc2)c1`, the Inhibition in assay [1] was determined as 0%.

With `CCc1ccc(C(=O)c2ccc(Cl)cc2)c(O)c1`, the Inhibition in assay [1] is on record as 8%.

On to `CCCc1ccc(O)c(C(=O)c2ccc(Cl)cc2)c1`, for which the Inhibition in assay [1] came out at 0%.

Consider `CCc1ccc(OC(C)=O)c(C(=O)c2ccc(Cl)cc2)c1`, for which the Inhibition in assay [1] is given as 28%.

As for `CCc1ccc(OC(=O)c2ccccc2)c(C(=O)c2ccc(Cl)cc2)c1`, the Inhibition in assay [1] was 71%; in assay [2], 32%.

`CCc1ccc(OC)c(C(=O)c2ccncc2)c1`: the Inhibition in assay [1] is 0%.

In the case of `C=C(c1ccc(Cl)cc1)c1cc(CC)ccc1O`, the Inhibition in assay [1] is 3%.

As to `CCc1ccc(O)c(C(=O)c2ccco2)c1`, the results for the Inhibition in assay [1] and in assay [2] were 32% and 0%, respectively.

In the case of `CCc1ccc(O)c(C(O)c2ccccc2)c1` (stereo unspecified), the Inhibition in assay [1] worked out at 37%; in assay [2], 7%.

For `CCc1ccc(C(=O)c2ccc(F)cc2)c(OC(C)=O)c1`, the Inhibition in assay [1] is listed as 9%.

As to `CCc1ccc(O)c(C(O)c2ccc(Cl)cc2)c1` (stereo unspecified), the Inhibition in assay [1] came out at 5%.

`C=C(c1ccccc1)c1cc(CC)ccc1O`: the Inhibition in assay [1] is 24%.

In the case of `CCc1ccc(O)c(Cc2ccc(Cl)cc2)c1`, the Inhibition in assay [1] was 39%; in assay [2], 17%.

On to `CCc1ccc(SC)c(C(O)c2ccc(Cl)cc2)c1` (stereo unspecified), for which the Inhibition in assay [1] was found to be 11%.

Take `CCc1ccc(O)c(C(=O)c2ccccc2Cl)c1`: the Inhibition in assay [1] was 14%.

Regarding `CCc1ccc(OC)c(C(O)c2ccc(C)cc2)c1` (stereo unspecified), in assay [1], the Inhibition is 28%.

As to `CCc1ccc(O)c(Sc2ccc(Cl)cc2)c1`, the Inhibition in assay [1] and in assay [2] was 31% throughout.

For `CCc1ccc(O)c(C(=O)c2cccc(C#N)c2)c1`, in assay [1], the Inhibition is recorded as 21%.

For the compound `CCc1ccc(OC(C)=O)c(C(=O)c2ccc(C)cc2)c1`, the figures for the Inhibition in assay [1] and in assay [2] were 49% and 9%, respectively.

For `CCc1ccc(O)c(C(=O)c2ccc(C)cc2)c1`, the Inhibition in assay [1] came to 76%; in assay [2] it was 53%.

Turning to `CCc1ccc(Cc2ccc(F)cc2)c(O)c1`, the Inhibition in assay [1] was determined as 34%; in assay [2], 33%.

For `CCc1ccc(O)c(C(=O)c2ccncc2)c1`, the Inhibition in assay [1] worked out at 0%.

For `CCc1ccc(O)c(C(=O)c2ccc(C)s2)c1`, the Inhibition in assay [1] is 28%.

Consider `CCc1ccc(O)c(C(=O)c2ccc(Cl)s2)c1`, for which the Inhibition in assay [1] is on record as 21%.

Consider `CCc1ccc(O)c(C(O)c2ccc([N+](=O)[O-])cc2)c1` (stereo unspecified), for which the figures for the Inhibition in assay [1] and in assay [2] were 33% and 0%, respectively.

In the case of `Cc1cccc(C(=O)c2ccccc2)c1O`, the Inhibition in assay [1] came out at 0%.

For the compound `CCc1ccc(OC)c(C(OC)c2ccc(Cl)cc2)c1` (stereo unspecified), the Inhibition in assay [1] worked out at 32%; in assay [2], 22%.

Take `CCc1ccc(O)c(C(=O)c2ccc(Cl)c(Cl)c2)c1`: in assay [1], the Inhibition was determined as 0%.

For the compound `CCc1cccc(/C(=N/O)c2ccccc2)c1O`, in assay [1], the Inhibition was found to be 13%.

Regarding `CCc1ccc(O)c(C(=O)c2ccc([N+](=O)[O-])cc2)c1`, in assay [1], the Inhibition amounted to 5%.

`CCc1ccc([S+](C)[O-])c(C(=O)c2ccc(F)cc2)c1` (stereo unspecified): the values for the Inhibition in assay [1] and in assay [2] were 42% and 9%, respectively.

Turning to `CCc1ccc(O)c(/C(=N/O)c2ccc(Cl)cc2Cl)c1`, the Inhibition in assay [1] is given as 0%.

In the case of `CCc1ccc(O)c(C(=O)c2ccc3ccccc3c2)c1`, in assay [1], the Inhibition is 2%.

`CCc1ccc(S(C)(=O)=O)c(C(=O)c2ccc(Cl)cc2)c1`: the Inhibition in assay [1] stood at 17%.

On to `CCc1ccc(SC)c(C(=O)c2ccccc2)c1`, for which the values for the Inhibition in assay [1] and in assay [2] were 52% and 19%, respectively.

For `O=C(c1ccc(Cl)cc1)c1ccccc1O`, the Inhibition in assay [1] stood at 0%.

As for `CCc1ccc(O)c(Cc2ccc(C)cc2)c1`, the Inhibition in assay [1] is recorded as 0%.

Consider `CCc1ccc(SC)c(C(=O)c2ccc(F)cc2)c1`, for which the Inhibition in assay [1] came out at 31%; in assay [2], 14%.

For the compound `CCc1ccc(OC)c(C(=O)c2cc[n+]([O-])cc2)c1`, the Inhibition in assay [1] was found to be 0%.

With `CCc1ccc(C(=O)O)c(C(=O)c2ccc(Cl)cc2)c1`, the Inhibition in assay [1] is on record as 20%.

For the compound `CCc1ccc(OC)c(C(=O)c2ccccn2)c1`, in assay [1], the Inhibition amounted to 0%.

In the case of `CCc1ccc(O)c(Sc2ccccc2)c1`, in assay [1], the Inhibition was 0%.

As for `CCc1ccc(O)c(C(=O)c2cccnc2)c1`, the Inhibition in assay [1] is recorded as 27%.

On to `CCc1ccc(S(C)(=O)=O)c(C(=O)c2ccc(F)cc2)c1`, for which, in assay [1], the Inhibition is listed as 27%.

Take `CCc1ccc(S(C)(=O)=O)c(C(=O)c2ccccc2)c1`: the Inhibition turned out to be 35% in assay [1] and 13% in assay [2].

As to `CCc1ccc(SC)c(C(=O)c2ccc(C)cc2)c1`, the results for the Inhibition in assay [1] and in assay [2] were 32% and 0%, respectively.

With `Cc1ccc(O)c(/C(=N/O)c2ccc(Cl)cc2)c1`, the Inhibition in assay [1] is on record as 40%; in assay [2], 59%.

As to `CCc1ccc(O)c(C(=O)c2ccc(Cl)cc2Cl)c1`, the Inhibition in assay [1] was determined as 0%.
